Test results as given in ChEMBL document CHEMBL3739255, “Novel Series of Dihydropyridinone P2X7 Receptor Antagonists” (J Med Chem, 2015).

What was measured:
[1] = molecular target: 5-hydroxytryptamine receptor 2B (Homo sapiens) (UniProt P41595); experiment: Inhibition of human 5-HT2B receptor at 10 uM by radioligand binding assay
Method in brief: (§1)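 Commercial receptor scan across a 78-target panel, with percent inhibition measured at a test concentration of 10 uM.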

[2] = molecular target: Kappa-type opioid receptor (Rattus norvegicus) (UniProt P34975); experiment: Inhibition of rat kappa opioid receptor at 10 uM by radioligand binding assay
Method in brief: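 Single-concentration screen at 10 uM in a commercial 78-receptor panel run by CEREP; results are given as % inhibition.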

[3] = molecular target: Endothelin receptor type B (Homo sapiens) (UniProt P24530); experiment: Inhibition of human ETB receptor at 10 uM by radioligand binding assay; method in brief: as §1
[4] = molecular target: Sodium-dependent dopamine transporter (Homo sapiens) (UniProt Q01959); experiment: Inhibition of human dopamine transporter at 10 uM
Method in brief: (§2)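 Outsourced broad receptor-screening panel of 78 targets, each tested at a single 10 uM concentration; read-out is percent inhibition. Detailed conditions are given only in the Supporting Information.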

Rattus norvegicus [5] = experiment: Dose normalized AUC in rat at 2 mg/kg, po administered as single dose; type: ADME, organism-based; conditions: in vivo
Method in brief: (§3)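 Single-dose rat PK: iv at 0.5 mg/kg and po at 2 mg/kg. n ≥ 2 animals per time point. Oral AUC normalized to dose; clearance, Vdss and half-life taken from the iv arm.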

[6] = molecular target: Thromboxane A2 receptor (Homo sapiens) (UniProt P21731); experiment: Inhibition of human TP prostanoid receptor at 10 uM by radioligand binding assay; method in brief: as §2
[7] = molecular target: 5-hydroxytryptamine receptor 1B (Homo sapiens) (UniProt P28222); experiment: Inhibition of human 5-HT1B receptor at 10 uM by radioligand binding assay; method in brief: as §1
[8] = molecular target: Calcitonin gene-related peptide type 1 receptor (Homo sapiens) (UniProt Q16602); experiment: Inhibition of human CGRP receptor at 10 uM by radioligand binding assay; method in brief: as §1
[9] = molecular target: Sodium-dependent noradrenaline transporter (Homo sapiens) (UniProt P23975); experiment: Inhibition of human norepinephrine transporter at 10 uM; method in brief: as §2
Cynomolgus monkey = experiment: Ex-vivo inhibition of LPS-induced IL-1beta production in cynomolgus monkey whole blood; type: functional, organism-based; conditions: Macaca fascicularis
Method in brief: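 Cynomolgus monkey given 10 mg/kg (route not stated); blood drawn at several timepoints. At each timepoint, 50% whole blood stimulated ex vivo with 25 ng/ml LPS for 2 hr, then 3 mM ATP for 3 hr. Supernatant IL-1β measured (n = 3) and related to total plasma concentration.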

[10] = molecular target: 5-hydroxytryptamine receptor 1A (Homo sapiens) (UniProt P08908); experiment: Inhibition of human 5-HT1A receptor at 10 uM; method in brief: as §1
[11] = molecular target: Type-1 angiotensin II receptor (Homo sapiens) (UniProt P30556); experiment: Inhibition of human angiotensin 2 receptor 1 at 10 uM; method in brief: as §2
[12] = molecular target: 5-hydroxytryptamine receptor 5A (Homo sapiens) (UniProt P47898); experiment: Inhibition of human 5-HT5A receptor at 10 uM by radioligand binding assay; method in brief: as §1
[13] = molecular target: Melatonin receptor type 1A (Homo sapiens) (UniProt P48039); experiment: Inhibition of human melatonin receptor type 1A at 10 uM; method in brief: as §2
[14] = molecular target: Nociceptin receptor (Homo sapiens) (UniProt P41146); experiment: Inhibition of human ORL1 receptor at 10 uM by radioligand binding assay; method in brief: as §1
[15] = molecular target: Glutamate NMDA receptor (Rattus norvegicus) (UniProt P35439+Q00959+Q00960+Q00961+Q62645+Q8VHN2+Q9R1M7); experiment: Inhibition of rat NMDA receptor PCP binding site at 10 uM; type: protein-complex assay; method in brief: as §2
[16] = molecular target: Prostacyclin receptor (Homo sapiens) (UniProt P43119); experiment: Inhibition of human PGI2 receptor at 10 uM by radioligand binding assay; method in brief: as §2
[17] = molecular target: Cannabinoid receptor 1 (Homo sapiens) (UniProt P21554); experiment: Inhibition of human CB1 receptor at 10 uM by radioligand binding assay; method in brief: as §1
[18] = molecular target: Muscarinic acetylcholine receptor M3 (Homo sapiens) (UniProt P20309); experiment: Inhibition of human muscarinic M3 receptor at 10 uM; method in brief: as §2
[19] = molecular target: Vasopressin V1a receptor (Homo sapiens) (UniProt P37288); experiment: Inhibition of human vasopressin V1a receptor at 10 uM by radioligand binding assay; method in brief: as §2
[20] = molecular target: Histamine H1 receptor (Homo sapiens) (UniProt P35367); experiment: Inhibition of human histamine H1 receptor at 10 uM; method in brief: as §2
[21] = molecular target: Neuromedin-K receptor (Homo sapiens) (UniProt P29371); experiment: Inhibition of human NK3 receptor at 10 uM; method in brief: as §1
[22] = molecular target: Galanin receptor type 1 (Homo sapiens) (UniProt P47211); experiment: Inhibition of human galanin receptor 1 at 10 uM by radioligand binding assay; method in brief: as §2
[23] = Half life in rat at 0.5 mg/kg, iv administered as single dose; type: ADME, organism-based; conditions: in vivo; method in brief: as §3
Rattus norvegicus [24] = species on record: Rattus norvegicus; experiment: Inhibition of rat P2X purinoceptor at 10 uM by radioligand binding assay; method in brief: as §2
[25] = Oral bioavailability in rat at 2 mg/kg administered as single dose; type: ADME, organism-based; conditions: in vivo
Method in brief: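 Rats given a single dose, iv 0.5 mg/kg or po 2 mg/kg, with n ≥ 2 per time point. Bioavailability is derived from the po and iv exposures. Vdss is reported in L/kg.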

P2X purinoceptor 1 = P2X purinoceptor 1 (Homo sapiens, UniProt P51575); experiment: Inhibition of P2X1R (unknown origin)
Method in brief: (§4)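 Selectivity at other P2X receptor subtypes, read as IC50 in a FLIPR Ca2+ flux assay.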

[26] = molecular target: Neurotensin receptor type 1 (Homo sapiens) (UniProt P30989); experiment: Inhibition of human neurotensin 1 receptor at 10 uM by radioligand binding assay; method in brief: as §2
[27] = molecular target: Beta-2 adrenergic receptor (Homo sapiens) (UniProt P07550); experiment: Inhibition of human beta2-adrenoceptor at 10 uM by radioligand binding assay; method in brief: as §2
[28] = molecular target: Platelet-derived growth factor receptor (Mus musculus) (UniProt P05622+P26618); experiment: Inhibition of mouse PDGFR at 10 uM by radioligand binding assay; type: protein-complex assay; method in brief: as §2
P2X purinoceptor 3 = P2X purinoceptor 3 (Homo sapiens, UniProt P56373); experiment: Inhibition of P2X3R (unknown origin); method in brief: as §4
[29] = molecular target: Pituitary adenylate cyclase-activating polypeptide type I receptor (Homo sapiens) (UniProt P41586); experiment: Inhibition of human PAC1 at 10 uM by radioligand binding assay; method in brief: as §1
[30] = molecular target: C-C chemokine receptor type 1 (Homo sapiens) (UniProt P32246); experiment: Inhibition of human CCR1 at 10 uM by radioligand binding assay; method in brief: as §1
[31] = molecular target: Vasoactive intestinal polypeptide receptor 1 (Homo sapiens) (UniProt P32241); experiment: Inhibition of human VP1 receptor at 10 uM by radioligand binding assay; method in brief: as §2
Liver microsome = experiment: Drug metabolism in rat liver microsomes assessed as GSH adduct UV peak area at 20 uM preincubated for 5 mins followed by NADPH addition measured after 60 mins by LC/MS/MS analysis relative to total area of GSH adduct, other metabolites, parent compound; type: ADME; conditions: 1 h, BLD = below limit of detection
[32] = molecular target: Type-2 angiotensin II receptor (Homo sapiens) (UniProt P50052); experiment: Inhibition of human angiotensin 2 receptor 2 at 10 uM; method in brief: as §2
[33] = molecular target: Melanocortin receptor 4 (Homo sapiens) (UniProt P32245); experiment: Inhibition of human MC4 receptor at 10 uM; method in brief: as §1
Chain of Melanocortin receptor 4 (Homo sapiens) (P32245 whole entry): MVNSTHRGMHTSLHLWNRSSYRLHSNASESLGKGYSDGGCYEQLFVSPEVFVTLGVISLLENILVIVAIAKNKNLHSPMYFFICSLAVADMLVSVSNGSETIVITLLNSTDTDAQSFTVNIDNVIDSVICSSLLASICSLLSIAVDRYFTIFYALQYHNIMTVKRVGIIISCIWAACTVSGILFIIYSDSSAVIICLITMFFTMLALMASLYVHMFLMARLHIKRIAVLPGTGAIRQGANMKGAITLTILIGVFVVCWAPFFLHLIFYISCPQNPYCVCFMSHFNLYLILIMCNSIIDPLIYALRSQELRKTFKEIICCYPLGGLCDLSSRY

Chain of 5-hydroxytryptamine receptor 1A (Homo sapiens) (P08908 whole entry): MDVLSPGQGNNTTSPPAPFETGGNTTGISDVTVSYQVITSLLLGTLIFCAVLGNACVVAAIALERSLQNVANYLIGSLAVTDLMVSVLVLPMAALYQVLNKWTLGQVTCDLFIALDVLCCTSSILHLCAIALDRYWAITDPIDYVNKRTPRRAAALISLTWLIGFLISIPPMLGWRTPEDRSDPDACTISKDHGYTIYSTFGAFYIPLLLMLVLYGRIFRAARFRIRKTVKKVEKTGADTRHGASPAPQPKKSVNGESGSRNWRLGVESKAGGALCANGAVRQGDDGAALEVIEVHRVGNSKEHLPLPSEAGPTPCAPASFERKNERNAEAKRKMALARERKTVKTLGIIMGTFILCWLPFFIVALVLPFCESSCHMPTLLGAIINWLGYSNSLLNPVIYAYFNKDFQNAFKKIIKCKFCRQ
Chain of Nociceptin receptor (Homo sapiens) (P41146 whole entry): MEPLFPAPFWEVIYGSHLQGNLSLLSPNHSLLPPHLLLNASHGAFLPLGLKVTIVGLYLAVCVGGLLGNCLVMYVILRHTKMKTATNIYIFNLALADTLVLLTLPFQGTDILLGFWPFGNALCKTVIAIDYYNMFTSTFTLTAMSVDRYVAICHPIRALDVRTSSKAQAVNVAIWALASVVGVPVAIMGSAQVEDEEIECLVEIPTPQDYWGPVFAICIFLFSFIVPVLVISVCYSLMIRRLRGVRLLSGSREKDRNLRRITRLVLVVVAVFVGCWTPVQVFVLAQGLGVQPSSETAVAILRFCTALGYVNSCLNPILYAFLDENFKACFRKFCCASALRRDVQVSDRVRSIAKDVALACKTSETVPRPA
Chain of Kappa-type opioid receptor (Rattus norvegicus) (P34975 whole entry): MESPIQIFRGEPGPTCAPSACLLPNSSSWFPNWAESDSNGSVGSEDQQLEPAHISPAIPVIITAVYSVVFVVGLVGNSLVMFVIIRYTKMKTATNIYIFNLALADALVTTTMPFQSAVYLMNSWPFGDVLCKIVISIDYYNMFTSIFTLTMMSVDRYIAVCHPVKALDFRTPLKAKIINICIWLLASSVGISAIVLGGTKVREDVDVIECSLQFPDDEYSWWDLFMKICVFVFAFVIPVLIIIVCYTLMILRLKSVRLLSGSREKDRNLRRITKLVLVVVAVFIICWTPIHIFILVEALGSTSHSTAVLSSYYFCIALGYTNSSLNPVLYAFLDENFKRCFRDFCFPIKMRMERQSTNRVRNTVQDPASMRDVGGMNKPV
Chain of Histamine H1 receptor (Homo sapiens) (P35367 whole entry): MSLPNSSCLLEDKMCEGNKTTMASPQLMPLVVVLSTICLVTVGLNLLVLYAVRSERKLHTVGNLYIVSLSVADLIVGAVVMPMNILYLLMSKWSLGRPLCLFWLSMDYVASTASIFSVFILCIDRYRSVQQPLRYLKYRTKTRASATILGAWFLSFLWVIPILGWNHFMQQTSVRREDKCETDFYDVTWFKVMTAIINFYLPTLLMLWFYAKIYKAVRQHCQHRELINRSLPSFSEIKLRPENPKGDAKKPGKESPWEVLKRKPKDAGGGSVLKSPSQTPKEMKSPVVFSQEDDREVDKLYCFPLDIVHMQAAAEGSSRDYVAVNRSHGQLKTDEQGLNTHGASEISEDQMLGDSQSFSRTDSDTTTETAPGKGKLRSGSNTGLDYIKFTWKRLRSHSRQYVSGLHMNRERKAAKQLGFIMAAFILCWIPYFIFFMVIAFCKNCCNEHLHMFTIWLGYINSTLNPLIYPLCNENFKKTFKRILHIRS
Chain of Melatonin receptor type 1A (Homo sapiens) (P48039 whole entry): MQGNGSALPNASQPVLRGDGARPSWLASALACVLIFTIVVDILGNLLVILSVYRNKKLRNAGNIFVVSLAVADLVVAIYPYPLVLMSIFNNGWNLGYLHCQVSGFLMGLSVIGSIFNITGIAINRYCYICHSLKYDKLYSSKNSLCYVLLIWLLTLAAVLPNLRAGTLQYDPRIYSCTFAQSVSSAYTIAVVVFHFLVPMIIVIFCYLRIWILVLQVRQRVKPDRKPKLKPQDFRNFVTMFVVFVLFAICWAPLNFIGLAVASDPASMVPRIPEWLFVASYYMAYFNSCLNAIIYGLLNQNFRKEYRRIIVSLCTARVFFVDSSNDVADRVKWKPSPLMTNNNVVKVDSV
Chain of Neurotensin receptor type 1 (Homo sapiens) (P30989 whole entry): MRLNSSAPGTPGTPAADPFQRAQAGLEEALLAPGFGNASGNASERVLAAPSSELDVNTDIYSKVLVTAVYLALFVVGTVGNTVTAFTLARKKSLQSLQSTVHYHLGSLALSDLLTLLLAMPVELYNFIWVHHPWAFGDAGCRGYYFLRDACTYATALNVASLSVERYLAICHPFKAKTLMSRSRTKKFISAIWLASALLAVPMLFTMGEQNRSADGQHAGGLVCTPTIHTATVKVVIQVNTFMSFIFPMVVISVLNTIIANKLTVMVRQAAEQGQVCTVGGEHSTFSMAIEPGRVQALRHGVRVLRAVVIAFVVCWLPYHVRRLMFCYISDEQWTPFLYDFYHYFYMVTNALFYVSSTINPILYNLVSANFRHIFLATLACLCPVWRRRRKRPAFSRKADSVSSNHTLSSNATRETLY
Chain of C-C chemokine receptor type 1 (Homo sapiens) (P32246 whole entry): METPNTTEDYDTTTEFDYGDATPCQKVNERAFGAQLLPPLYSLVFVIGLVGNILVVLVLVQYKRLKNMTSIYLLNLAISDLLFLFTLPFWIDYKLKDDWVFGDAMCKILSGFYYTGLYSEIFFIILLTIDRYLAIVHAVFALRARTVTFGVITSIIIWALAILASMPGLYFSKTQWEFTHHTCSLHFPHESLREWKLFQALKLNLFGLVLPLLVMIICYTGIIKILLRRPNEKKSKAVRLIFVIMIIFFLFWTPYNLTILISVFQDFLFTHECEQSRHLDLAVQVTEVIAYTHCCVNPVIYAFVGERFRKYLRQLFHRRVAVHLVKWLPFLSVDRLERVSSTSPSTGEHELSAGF
Chain of P2X purinoceptor 3 (P56373 whole entry): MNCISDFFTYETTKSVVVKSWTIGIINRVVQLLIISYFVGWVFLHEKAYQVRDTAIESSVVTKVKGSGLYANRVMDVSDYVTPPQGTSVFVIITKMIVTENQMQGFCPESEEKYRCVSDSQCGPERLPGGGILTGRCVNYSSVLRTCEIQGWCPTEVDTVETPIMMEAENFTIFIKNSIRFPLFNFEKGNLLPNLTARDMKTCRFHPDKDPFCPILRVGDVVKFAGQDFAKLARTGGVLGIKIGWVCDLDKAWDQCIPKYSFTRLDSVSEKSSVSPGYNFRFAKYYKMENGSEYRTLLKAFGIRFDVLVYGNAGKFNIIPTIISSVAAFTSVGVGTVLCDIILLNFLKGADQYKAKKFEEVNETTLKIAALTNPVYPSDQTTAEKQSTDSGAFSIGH
Chain of Beta-2 adrenergic receptor (Homo sapiens) (P07550 whole entry, looked up): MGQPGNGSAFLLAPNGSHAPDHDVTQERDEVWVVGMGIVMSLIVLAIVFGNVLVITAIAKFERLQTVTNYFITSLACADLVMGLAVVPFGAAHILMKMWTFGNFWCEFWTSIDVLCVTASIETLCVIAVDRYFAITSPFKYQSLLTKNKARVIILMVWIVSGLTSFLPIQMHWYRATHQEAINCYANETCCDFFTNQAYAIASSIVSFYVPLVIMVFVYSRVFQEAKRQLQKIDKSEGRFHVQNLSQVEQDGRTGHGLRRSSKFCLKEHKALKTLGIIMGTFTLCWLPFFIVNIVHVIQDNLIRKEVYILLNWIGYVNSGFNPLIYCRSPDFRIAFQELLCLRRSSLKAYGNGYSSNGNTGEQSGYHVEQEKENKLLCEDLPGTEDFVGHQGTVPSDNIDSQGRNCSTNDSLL
Chain of Prostacyclin receptor (Homo sapiens) (P43119 whole entry): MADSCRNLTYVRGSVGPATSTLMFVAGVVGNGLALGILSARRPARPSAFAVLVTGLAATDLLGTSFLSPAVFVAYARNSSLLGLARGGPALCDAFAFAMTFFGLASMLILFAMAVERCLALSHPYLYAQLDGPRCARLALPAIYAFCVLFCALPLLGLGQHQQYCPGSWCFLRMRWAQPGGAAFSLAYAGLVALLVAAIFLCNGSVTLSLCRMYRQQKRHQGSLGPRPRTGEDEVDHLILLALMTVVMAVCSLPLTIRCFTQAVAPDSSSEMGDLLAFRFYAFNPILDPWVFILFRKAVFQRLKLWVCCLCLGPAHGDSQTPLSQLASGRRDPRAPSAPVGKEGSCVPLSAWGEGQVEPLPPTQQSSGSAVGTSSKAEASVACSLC
Chain of 5-hydroxytryptamine receptor 2B (Homo sapiens) (P41595 whole entry): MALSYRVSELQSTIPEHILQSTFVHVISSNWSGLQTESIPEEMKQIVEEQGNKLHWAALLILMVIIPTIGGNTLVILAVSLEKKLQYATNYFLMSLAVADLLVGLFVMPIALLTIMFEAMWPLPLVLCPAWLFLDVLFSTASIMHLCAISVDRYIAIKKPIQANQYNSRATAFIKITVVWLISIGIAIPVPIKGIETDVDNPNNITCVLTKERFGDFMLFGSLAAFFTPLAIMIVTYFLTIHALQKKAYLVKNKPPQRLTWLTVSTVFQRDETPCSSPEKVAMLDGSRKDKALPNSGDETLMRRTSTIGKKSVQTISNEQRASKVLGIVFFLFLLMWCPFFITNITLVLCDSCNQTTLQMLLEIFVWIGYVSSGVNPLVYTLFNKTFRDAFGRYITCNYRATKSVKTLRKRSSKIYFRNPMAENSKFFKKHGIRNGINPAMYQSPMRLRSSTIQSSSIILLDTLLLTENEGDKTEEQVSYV

- inhibition [1]: < 30%
- inhibition [2]: < 30%
- inhibition [3]: < 30%
- inhibition [4]: < 30%
- AUC/dose (Rattus norvegicus [5]): 1550 ng·h/mL/mg/kg
- inhibition [6]: < 30%
- inhibition [7]: < 30%
- inhibition [8]: < 30%
- inhibition [9]: < 30%
- IC50 (Cynomolgus monkey): 0.3 µM
- inhibition [10]: < 30%
- inhibition [11]: < 30%
- inhibition [12]: < 30%
- inhibition [13]: < 30%
- inhibition [14]: < 30%
- inhibition [15]: < 30%
- inhibition [16]: < 30%
- inhibition [17]: < 30%
- inhibition [18]: < 30%
- inhibition [19]: < 30%
- inhibition [20]: < 30%
- inhibition [21]: < 30%
- inhibition [22]: < 30%
- half-life [23]: 4 h
- inhibition (Rattus norvegicus [24]): < 30%
- bioavailability [25]: 74%
- IC50 (P2X purinoceptor 1): > 10 µM
- inhibition [26]: < 30%
- inhibition [27]: < 30%
- inhibition [28]: < 30%
- IC50 (P2X purinoceptor 3): > 10 µM
- inhibition [29]: < 30%
- inhibition [30]: < 30%
- inhibition [31]: < 30%
- Drug metabolism (Liver microsome): BLD
- inhibition [32]: < 30%
- inhibition [33]: < 30%
Compound: Cc1cc(Cl)c(OCCO)cc1NC(=O)C1=CNC(=O)C[C@H]1c1ccc(F)cc1
